The values below come from article PMC8586590 (Bioactive Materials, 2021).

Broadly, the IC50 is the concentration that inhibits the measured activity by half. A low value points to higher potency.

Series [1] relates to HepG2 3D multicellular spheroids. The experiment in a line: Multicellular spheroid. The settings on record: HepG2 MCSs, 100 μM, medium replaced every two days, 7 days, N=3. The series is classed as cell-based. The method in brief:
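HepG2 3D spheroids held in 100 μM formulation, with medium replaced every two days; drug-free medium served as control. Spheroid volume calculated as V = 4/3πr³ from the radius and expressed relative to each spheroid's day-0 volume. Mean ± SD, N = 3.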

The format of series [2] is in vivo, Balb/c nude mice. The settings on record: i.v., 3 mg/kg HCPT-equivalent. The method in brief: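 Normal Balb/c nude mice (4–6 weeks, 16–19 g), six groups of five including saline, treated three times. Eye blood taken on days 1 and 5 after the third dose. For haematology, 300 μL into heparinised tubes; for biochemistry, 500 μL, centrifuged at 2500×g for 15 min and the supernatant used. Xenograft mice: body weight every three days and H&E of major organs at study end.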

Another series relates to HepG2-luci cells. The experiment in a line: Lung metastasis model. The series is classed as in vivo, Balb/c nude mice. The settings on record: after 30 days, i.v., 3 mg/kg HCPT equivalent, four injections, N=5. The method in brief:
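Balb/c nude mice (4–6 weeks, 20 ± 2 g) received 1 × 10⁶ HepG2-luci cells in 200 μL serum-free DMEM via the tail vein. Six days later (day 0) they were randomised into six groups of five and dosed i.v. at 3 mg/kg HCPT-equivalent on days 0, 3, 6 and 9. Study ended at day 30: lungs fixed in Bouin's for 24 h and photographed, then formalin-fixed paraffin sections stained with H&E.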

Another series has as its system HepG2 cells. The experiment in a line: Cell inhibition, MTT assay. The format is cell-based. The settings on record: Homo sapiens, HepG2, 48 h.

Regarding `CC[C@@]1(O)C(=O)OCc2c1cc1n(c2=O)Cc2cc3cc(O)ccc3nc2-1` [HCPT, 10-hydroxycamptothecin], in series [1], the “MCS volume relative to initial volume” value is recorded as “stable volume”. The “blood parameters RBC, WBC, HGB, PLT (hematotoxicity)” value in series [2] (three times, N=5) was “deteriorated”. In addition, the “body weight during treatment” value in series [2] (tumor-bearing mice) is listed as “obvious weight loss”. Besides, the “bioluminescence signal of HepG2-luci cells in the lung” value in the series with HepG2-luci cells is given as “the strongest”. In addition, the IC50 with HepG2 cells is 840 nM.
